Measured values taken from ChEMBL document CHEMBL4689842, “EUbOPEN Chemogenomics Library wave 1” (2021).
Several values for one entry are separate records, joined by “and”; a condition that tells them apart may be missing. Identical values can stand only once.

Tested on: U2OS
Experiment: Multiplex assay against U2OS
Format: toxicity, cell-based
Conditions: human
Procedure, shortened: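 Cells were classed with CellPathfinder machine-learning gating, first as Hoechst high-intensity objects or normal cells, then (normal cells) as healthy, pyknosed or fragmented nuclei, and finally (pyknosed cells) as mitotic or apoptotic. Staining of live cells at seeding used Hoechst33342, BioTracker Green Microtubule Cytoskeleton Dye, MitoTracker Red and Annexin V Alexa Fluor 680, with imaging on a CQ1 microscope at 37°C and 5% CO2 after compound addition. Tubulin, mitochondrial-mass and membrane-permeability phenotypes are per cents of healthy-nucleus cells.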

[1] = 12 h, 1 µM, compound concentration 1 uM, replicate 1
[2] = 12 h, 1 µM, compound concentration 1 uM, replicate 2
[3] = 12 h, 10 µM, compound concentration 10 uM, replicate 1
[4] = 12 h, 10 µM, compound concentration 10 uM, replicate 2
[5] = 24 h, 1 µM, compound concentration 1 uM, replicate 1
[6] = 24 h, 1 µM, compound concentration 1 uM, replicate 2
[7] = 24 h, 10 µM, compound concentration 10 uM, replicate 1
[8] = 24 h, 10 µM, compound concentration 10 uM, replicate 2
[9] = 48 h, 10 µM, compound concentration 10 uM, replicate 1
[10] = 48 h, 10 µM, compound concentration 10 uM, replicate 2

Structure (SMILES): CN[C@@H]1C[C@H]2O[C@@](C)([C@@H]1OC)n1c3ccccc3c3c4c(c5c6ccccc6n2c5c31)C(=O)NC4 [STAUROSPORINE]
- Population Apoptotic (%) [1]: 53%
- Population Fragmented Nuclei (%) [1]: 47%
- Population Healthy Nuclei (%) [1]: 12%
- Population Hoechst High Intensity Objects (%) [1]: 4%
- Population Membrane Permeable-Phenotype (%) [1]: 89%
- Population Mitochondria Different-Phenotype (%) [1]: 57%
- Population Mitotic Cells (%) [1]: 46%
- Population Normal (%) [1]: 95%
- Population Pyknosed Nuclei (%) [1]: 40%
- Population Tubulin-Different-Phenotype (%) [1]: 89%
- Population Apoptotic (%) [2]: 62%
- Population Fragmented Nuclei (%) [2]: 65%
- Population Healthy Nuclei (%) [2]: 3%
- Population Hoechst High Intensity Objects (%) [2]: 7%
- Population Membrane Permeable-Phenotype (%) [2]: 100%
- Population Mitochondria Different-Phenotype (%) [2]: 83%
- Population Mitotic Cells (%) [2]: 37%
- Population Normal (%) [2]: 92%
- Population Pyknosed Nuclei (%) [2]: 30%
- Population Tubulin-Different-Phenotype (%) [2]: 91%
- Population Apoptotic (%) [3]: 51% and 87% and 83%
- Population Fragmented Nuclei (%) [3]: 45% and 41% and 40%
- Population Healthy Nuclei (%) [3]: 5% and 0% and 1%
- Population Hoechst High Intensity Objects (%) [3]: 6% and 7% and 3%
- Population Membrane Permeable-Phenotype (%) [3]: 94% and 100% and 71%
- Population Mitochondria Different-Phenotype (%) [3]: 50% and 100% and 85%
- Population Normal (%) [3]: 93% and 92% and 96%
- Population Pyknosed Nuclei (%) [3]: 48% and 57% and 58%
- Population Tubulin-Different-Phenotype (%) [3]: 94% and 100%
- Population Apoptotic (%) [4]: 86% and 56% and 73%
- Population Fragmented Nuclei (%) [4]: 26% and 64% and 42%
- Population Healthy Nuclei (%) [4]: 15% and 6% and 12%
- Population Hoechst High Intensity Objects (%) [4]: 15% and 8%
- Population Membrane Permeable-Phenotype (%) [4]: 95% and 84%
- Population Mitochondria Different-Phenotype (%) [4]: 75% and 71% and 84%
- Population Normal (%) [4]: 84% and 91%
- Population Pyknosed Nuclei (%) [4]: 29% and 45%
- Population Tubulin-Different-Phenotype (%) [4]: 91% and 92%
- Population Apoptotic (%) [5]: 93%
- Population Fragmented Nuclei (%) [5]: 34%
- Population Healthy Nuclei (%) [5]: 22%
- Population Hoechst High Intensity Objects (%) [5]: 14%
- Population Membrane Permeable-Phenotype (%) [5]: 96%
- Population Mitochondria Different-Phenotype (%) [5]: 56%
- Population Mitotic Cells (%) [5]: 6%
- Population Normal (%) [5]: 85%
- Population Pyknosed Nuclei (%) [5]: 42%
- Population Tubulin-Different-Phenotype (%) [5]: 92%
- Population Apoptotic (%) [6]: 94%
- Population Fragmented Nuclei (%) [6]: 58%
- Population Healthy Nuclei (%) [6]: 10%
- Population Hoechst High Intensity Objects (%) [6]: 13%
- Population Membrane Permeable-Phenotype (%) [6]: 95%
- Population Mitochondria Different-Phenotype (%) [6]: 66%
- Population Mitotic Cells (%) [6]: 5%
- Population Normal (%) [6]: 86%
- Population Pyknosed Nuclei (%) [6]: 31%
- Population Tubulin-Different-Phenotype (%) [6]: 91%
- Population Apoptotic (%) [7]: 93% and 90% and 94%
- Population Fragmented Nuclei (%) [7]: 48% and 46% and 38%
- Population Healthy Nuclei (%) [7]: 0% and 15%
- Population Hoechst High Intensity Objects (%) [7]: 5% and 11%
- Population Mitochondria Different-Phenotype (%) [7]: 50% and 45%
- Population Mitotic Cells (%) [7]: 6% and 9% and 5%
- Population Normal (%) [7]: 94% and 88%
- Population Pyknosed Nuclei (%) [7]: 50% and 52% and 45%
- Population Tubulin-Different-Phenotype (%) [7]: 50% and 100% and 94%
- Population Apoptotic (%) [8]: 88% and 96% and 77%
- Population Hoechst High Intensity Objects (%) [8]: 27% and 26%
- Population Membrane Permeable-Phenotype (%) [8]: 95% and 92%
- Population Mitochondria Different-Phenotype (%) [8]: 95% and 69% and 92%
- Population Normal (%) [8]: 72% and 73%
- Population Pyknosed Nuclei (%) [8]: 36% and 23% and 38%
- Population Tubulin-Different-Phenotype (%) [8]: 95% and 92%
- Population Apoptotic (%) [9]: 95%
- Population Fragmented Nuclei (%) [9]: 51% and 55%
- Population Healthy Nuclei (%) [9]: 0%
- Population Hoechst High Intensity Objects (%) [9]: 7% and 11%
- Population Mitochondria Different-Phenotype (%) [9]: 66% and 100%
- Population Mitotic Cells (%) [9]: 4%
- Population Normal (%) [9]: 92% and 88%
- Population Pyknosed Nuclei (%) [9]: 47% and 43%
- Population Tubulin-Different-Phenotype (%) [9]: 100%
- Population Apoptotic (%) [10]: 89% and 100%
- Population Fragmented Nuclei (%) [10]: 22% and 13%
- Population Healthy Nuclei (%) [10]: 49% and 56%
- Population Hoechst High Intensity Objects (%) [10]: 18% and 25%
- Population Mitochondria Different-Phenotype (%) [10]: 96% and 92%
- Population Mitotic Cells (%) [10]: 10% and 0%
- Population Normal (%) [10]: 81% and 74%
- Population Pyknosed Nuclei (%) [10]: 28% and 30%
- Population Tubulin-Different-Phenotype (%) [10]: 96% and 92%

Structure (SMILES): CN1CCN(C(=O)C(C)(C)c2ccc(C(=O)Nc3cn4cc(-c5cc(C(C)(C)C)cc(C(C)(C)C)c5)ccc4n3)cc2)CC1 [T3-CLK-N]
- Population Apoptotic (%) [1]: 25%
- Population Fragmented Nuclei (%) [1]: 8%
- Population Healthy Nuclei (%) [1]: 81%
- Population Hoechst High Intensity Objects (%) [1]: 8%
- Population Membrane Permeable-Phenotype (%) [1]: 18%
- Population Mitochondria Different-Phenotype (%) [1]: 20%
- Population Mitotic Cells (%) [1]: 75%
- Population Normal (%) [1]: 91%
- Population Pyknosed Nuclei (%) [1]: 9%
- Population Tubulin-Different-Phenotype (%) [1]: 18%
- Total Cell Count [1]: 162
- Population Apoptotic (%) [2]: 28%
- Population Fragmented Nuclei (%) [2]: 6%
- Population Healthy Nuclei (%) [2]: 86%
- Population Hoechst High Intensity Objects (%) [2]: 11%
- Population Membrane Permeable-Phenotype (%) [2]: 14%
- Population Mitochondria Different-Phenotype (%) [2]: 29%
- Population Mitotic Cells (%) [2]: 71%
- Population Normal (%) [2]: 88%
- Population Pyknosed Nuclei (%) [2]: 6%
- Population Tubulin-Different-Phenotype (%) [2]: 14%
- Total Cell Count [2]: 72
- Population Apoptotic (%) [3]: 27%
- Population Fragmented Nuclei (%) [3]: 5%
- Population Healthy Nuclei (%) [3]: 87%
- Population Hoechst High Intensity Objects (%) [3]: 3%
- Population Membrane Permeable-Phenotype (%) [3]: 58%
- Population Mitochondria Different-Phenotype (%) [3]: 20%
- Population Mitotic Cells (%) [3]: 72%
- Population Normal (%) [3]: 96%
- Population Pyknosed Nuclei (%) [3]: 6%
- Population Tubulin-Different-Phenotype (%) [3]: 34%
- Total Cell Count [3]: 177
- Population Apoptotic (%) [4]: 50%
- Population Fragmented Nuclei (%) [4]: 16%
- Population Healthy Nuclei (%) [4]: 80%
- Population Hoechst High Intensity Objects (%) [4]: 15%
- Population Membrane Permeable-Phenotype (%) [4]: 56%
- Population Mitochondria Different-Phenotype (%) [4]: 38%
- Population Mitotic Cells (%) [4]: 50%
- Population Normal (%) [4]: 84%
- Population Pyknosed Nuclei (%) [4]: 3%
- Population Tubulin-Different-Phenotype (%) [4]: 31%
- Total Cell Count [4]: 120
- Population Apoptotic (%) [5]: 23%
- Population Fragmented Nuclei (%) [5]: 9%
- Population Healthy Nuclei (%) [5]: 80%
- Population Hoechst High Intensity Objects (%) [5]: 9%
- Population Membrane Permeable-Phenotype (%) [5]: 8%
- Population Mitochondria Different-Phenotype (%) [5]: 14%
- Population Mitotic Cells (%) [5]: 76%
- Population Normal (%) [5]: 90%
- Population Pyknosed Nuclei (%) [5]: 10%
- Population Tubulin-Different-Phenotype (%) [5]: 15%
- Total Cell Count [5]: 175
- Population Apoptotic (%) [6]: 33%
- Population Fragmented Nuclei (%) [6]: 6%
- Population Healthy Nuclei (%) [6]: 89%
- Population Hoechst High Intensity Objects (%) [6]: 8%
- Population Membrane Permeable-Phenotype (%) [6]: 13%
- Population Mitochondria Different-Phenotype (%) [6]: 24%
- Population Mitotic Cells (%) [6]: 66%
- Population Normal (%) [6]: 91%
- Population Pyknosed Nuclei (%) [6]: 4%
- Population Tubulin-Different-Phenotype (%) [6]: 16%
- Total Cell Count [6]: 97
- Population Apoptotic (%) [7]: 54%
- Population Fragmented Nuclei (%) [7]: 9%
- Population Healthy Nuclei (%) [7]: 83%
- Population Hoechst High Intensity Objects (%) [7]: 2%
- Population Membrane Permeable-Phenotype (%) [7]: 53%
- Population Mitochondria Different-Phenotype (%) [7]: 27%
- Population Mitotic Cells (%) [7]: 45%
- Population Normal (%) [7]: 97%
- Population Pyknosed Nuclei (%) [7]: 6%
- Population Tubulin-Different-Phenotype (%) [7]: 39%
- Total Cell Count [7]: 230
- Population Apoptotic (%) [8]: 50%
- Population Fragmented Nuclei (%) [8]: 17%
- Population Healthy Nuclei (%) [8]: 71%
- Population Hoechst High Intensity Objects (%) [8]: 14%
- Population Membrane Permeable-Phenotype (%) [8]: 48%
- Population Mitochondria Different-Phenotype (%) [8]: 56%
- Population Mitotic Cells (%) [8]: 50%
- Population Normal (%) [8]: 85%
- Population Pyknosed Nuclei (%) [8]: 10%
- Population Tubulin-Different-Phenotype (%) [8]: 43%
- Total Cell Count [8]: 144
